Our source for the Hormonal activity, CNS activity and pKa values is ChEMBL document CHEMBL1121847, “Synthesis of thyrotropin-releasing hormone analogues with selective central nervous system effects” (J Med Chem, 1981).

Data set [1] deals with Rattus norvegicus. Nature of the data set: Compound was evaluated in vivo for its ability to stimulate release of [125I]-labeled T3 and T4 after administration of varying doses. Type of data set: functional. Put shortly: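 Varying doses of analogue were given in vivo, with ¹²⁵I-labeled T₃ and T₄ measured afterwards. Potency is expressed relative to TRH.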
For data set [2], the species on record is Rattus norvegicus. Briefly: CNS activity was measured by the ability to restore the anticonvulsant effect of methazolamide in reserpine treated rats. Also noted: unit not given beside the values. Type of data set: functional. Put shortly: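 Rats pretreated with reserpine received varying doses of analogue, and the read-out was restoration of methazolamide's anticonvulsant activity. Potency is expressed relative to TRH.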

A short description of data set [3]: Acid dissociation constant was measured. Type of data set: ADME.

On to `NC(=O)[C@@H]1CSCN1C(=O)[C@H](Cc1c[nH]cn1)NC(=O)[C@@H]1CCCC(=O)N1` [listing 1 of 2 here], for which the Hormonal activity in data set [1] came to 1. For the same compound, the CNS activity in data set [2] was 35.

As a reminder, the pKa is the negative logarithm of the acid dissociation constant. In turn, `NC(=O)[C@@H]1CCCN1C(=O)[C@H](Cc1c[nH]cn1)NC(=O)[C@@H]1CCCC(=O)N1` yielded a Hormonal activity in data set [1] of 1. Further, the pKa in data set [3] amounted to 6.18. In addition, the CNS activity in data set [2] was 4.

In the case of `COC(=O)[C@@H]1CCCCN1C(=O)[C@H](Cc1c[nH]cn1)NC(=O)[C@@H]1CCC(=O)N1` [listing 1 of 2 here], the pKa in data set [3] worked out at 6.18.

As for `COC(=O)[C@@H]1CCCCN1C(=O)[C@H](Cc1c[nH]cn1)NC(=O)[C@@H]1CCCC(=O)N1`, the Hormonal activity in data set [1] was found to be 0.02. In data set [2], this compound displayed a CNS activity of 0.9.

`COC(=O)[C@@H]1CCCCN1C(=O)[C@H](Cc1c[nH]cn1)NC(=O)[C@@H]1CCC(=O)N1` [listing 2 of 2 here] returned a Hormonal activity in data set [1] of 0.2. Besides, the CNS activity in data set [2] worked out at 1.

The compound `NC(=O)[C@@H]1CSCN1C(=O)[C@H](Cc1c[nH]cn1)NC(=O)[C@@H]1CCCC(=O)N1` [listing 2 of 2 here] displayed a pKa in data set [3] of 6.1.
